Molecules are shown by their SMILES. Bounds are passed on as bounds.

Test [1] deals with T1, Cannabinoid receptor 1 (Homo sapiens, UniProt P21554). As to the kind of experiment: Displacement of [3H]SR-141716A from human CB1 receptor at 10 uM. The procedure, abridged: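 Single-concentration screen at 10 µM on membranes of CHO cells stably expressing human CB1 (40 µg) against 1 nM [3H]-SR-141716A, 1 h at 30 °C, pH 7.4 Tris/MgCl2/EDTA/0.5% BSA. HU-210 10 µM for nonspecific binding. Reported as percent displacement. At least four experiments in duplicate.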

In test [2] the target is T2, Cannabinoid receptor 2 (Homo sapiens, UniProt P34972). As to the kind of experiment: Displacement of [3H]CP-55940 from human CB2 receptor at 10 uM. An outline of the steps: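 Single-concentration screen at 10 µM on CHO-hCB2 membranes (40 µg) against 1 nM [3H]-CP-55,940, 1 h at 30 °C, pH 7.4 Tris/MgCl2/EDTA/0.5% BSA. HU-210 10 µM defines nonspecific binding. Filtered, counted, reported as percent specific radioligand displacement. At least four experiments in duplicate, mean ± SEM.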

In test [3] the target is T2, Cannabinoid receptor 2. Put plainly: Displacement of [3H]CP-55940 from human CB2 receptor.
For test [4], the target named is T2, Cannabinoid receptor 2. Put plainly: Effect on human CB2 receptor stimulation by [35S]GTP-gamma-S binding at 10 uM (basal value set at 100%). The format is functional. An outline of the steps:
(§1)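 CHO-hCB2 membranes (40 µg) at 30 °C for 1 h in pH 7.4 Tris/MgCl2/EDTA/100 mM NaCl/0.1% BSA with 20 µM GDP. Started by 0.05 nM [35S]-GTPγS (final). Nonspecific binding with 100 µM Gpp(NH)p. Stopped with ice-cold buffer, filtered on GF/B, counted. EC50 by nonlinear regression. Single-point tests at 10 µM, three experiments in duplicate, one-way ANOVA with Dunnett test.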

The target of test [5] is T2, Cannabinoid receptor 2. As to the kind of experiment: Effect on [35S]GTP-gamma-S binding to human CB2 receptor. The format is functional. An outline of the steps: as §1
For test [6], the target named is T1, Cannabinoid receptor 1.
In test [7] the target is Cannabinoid receptor (Homo sapiens) (UniProt P34972+P21554). Put plainly: Selectivity ratio of human CB2 receptor versus human CB1 receptor in human. The format is protein assay. An outline of the steps: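 Ratio of Ki values from [3H]-SR-141716A (hCB1) and [3H]-CP-55,940 (hCB2) competition binding on CHO cell membranes. Ki from IC50 by Cheng-Prusoff, given only when Ki was obtained at both receptors.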
Cannabinoid receptor (Homo sapiens), sequence (P21554 whole entry, looked up): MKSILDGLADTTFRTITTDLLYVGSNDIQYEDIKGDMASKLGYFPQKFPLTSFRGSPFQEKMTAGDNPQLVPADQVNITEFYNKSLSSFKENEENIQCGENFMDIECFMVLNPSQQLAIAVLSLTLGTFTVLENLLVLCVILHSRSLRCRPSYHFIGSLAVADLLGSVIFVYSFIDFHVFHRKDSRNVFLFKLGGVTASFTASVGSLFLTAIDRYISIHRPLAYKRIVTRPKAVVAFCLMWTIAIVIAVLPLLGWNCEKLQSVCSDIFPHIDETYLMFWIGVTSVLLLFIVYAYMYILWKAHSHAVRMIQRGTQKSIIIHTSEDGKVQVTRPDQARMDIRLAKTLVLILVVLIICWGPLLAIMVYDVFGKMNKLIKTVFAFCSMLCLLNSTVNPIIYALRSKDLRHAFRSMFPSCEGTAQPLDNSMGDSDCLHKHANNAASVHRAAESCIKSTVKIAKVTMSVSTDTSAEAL
Cannabinoid receptor (Homo sapiens), sequence (P34972 whole entry, looked up): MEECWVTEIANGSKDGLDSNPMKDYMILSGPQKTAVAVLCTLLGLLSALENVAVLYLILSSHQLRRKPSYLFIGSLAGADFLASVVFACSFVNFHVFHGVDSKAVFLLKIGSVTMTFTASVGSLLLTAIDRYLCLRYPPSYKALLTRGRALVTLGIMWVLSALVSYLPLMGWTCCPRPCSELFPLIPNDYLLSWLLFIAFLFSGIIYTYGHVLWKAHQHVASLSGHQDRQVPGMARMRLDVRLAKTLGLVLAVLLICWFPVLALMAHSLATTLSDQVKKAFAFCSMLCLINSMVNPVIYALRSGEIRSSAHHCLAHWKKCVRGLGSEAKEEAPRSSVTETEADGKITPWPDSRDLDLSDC

T1 sequence (P21554 whole entry): as the sequence (P21554 whole entry, looked up) above
T2 sequence (P34972 whole entry): as the sequence (P34972 whole entry, looked up) above

As for `CCCCCn1cc(C(=O)NC23CC4CC(CC(C4)C2)C3)c(=O)c2ccccc21`, the Activity in test [1] was 59%; in test [2] it was 104%; in test [4] it was 126%. The same molecule registered a Ki in test [3] of 0.0164 µM.

For `CCCCn1cc(C(=O)Nc2ccc(OC)cc2)c(=O)c2ccccc21`, the values for the Activity in test [1] and in test [2] were under 20% and 50.5%, respectively.

Take `Cc1ccc(Cn2nc(C(=O)NC3C4(C)CCC(C4)C3(C)C)cc2-c2ccc(Cl)c(C)c2)cc1` (stereo not given): in test [4], the Activity stood at 21.6%. The molecule further had an Emax in test [5] of 21.6%.

`CCCCCn1cc(C(=O)NCc2ccccc2)c(=O)c2ccccc21`: the Activity in test [1] was 50.5%; in test [2] it was 66.7%; in test [4], 129%. In addition, the Ki in test [3] is over 1 µM.

In test [3], `CCCCCn1cc(C(=O)N[C@H](C)c2ccccc2)c(=O)c2ccccc21` returned a Ki of 0.0371 µM. In test [6], the Ki came to 1.15 µM. For the same molecule, in test [7], the Selectivity ratio was 31. The molecule further displayed an Activity in test [4] of 124%. In test [5], the midpoint of the response, the EC50, lay at 0.0168 µM and the Emax worked out at 129%.

In the case of `CCCCCn1cc(C(=O)NCCCc2ccccc2)c(=O)c2ccccc21`, the figures for the Activity in test [1], in test [2] and in test [4] were 32.8%, 85.5% and 134%, respectively. This molecule came in with a Ki in test [3] of over 1 µM.

`CCCC(C)(C)c1ccc2c(c1)OC(C)(C)[C@@H]1CC=C(C)C[C@@H]21` had a Ki in test [3] of 0.0203 µM. Besides, the Activity in test [4] is 148%. In test [5], this molecule yielded an EC50 of 0.146 µM and an Emax of 149%.

In turn, `CCCCCn1cc(C(=O)N[C@H](C)c2cccc3ccccc23)c(=O)c2ccccc21` displayed a Ki in test [3] of 0.125 µM. Further, the Activity in test [4] was determined as 119%.

For `CCCCCCC(C)(C)c1cc(O)c2c(c1)OC(C)(C)[C@@H]1CC=C(CO)C[C@@H]21`, the Activity in test [4] was determined as 135%. The same molecule registered an Emax in test [5] of 135%.

For `CCCCCCn1cc(C(=O)Nc2ccc(OC)cc2)c(=O)c2ccccc21`, the values for the Activity in test [1] and in test [2] were under 10% and 28.2%, respectively.

`CCCCCn1cc(C(=O)N2CCOCC2)c(=O)c2ccccc21`: the Activity in test [1] is under 10%; in test [2] it was 36.5%.

Turning to `CCCCCn1cc(C(=O)NC2CCCc3ccccc32)c(=O)c2ccccc21` (racemic), the results for the Activity in test [1], in test [2] and in test [4] were 79.7%, 96.5% and 123%, respectively. In addition, the values for the Ki in test [3] and in test [6] were 0.0602 µM and 1.05 µM, respectively. For the same molecule, the Selectivity ratio in test [7] was found to be 17. The same molecule registered an EC50 in test [5] of 0.157 µM. The Emax in test [5] was found to be 124%.

For the molecule `CCCCCn1cc(C(=O)NC2C3CC4CC(C3)CC2C4)c(=O)c2ccccc21` (stereo not given), the results for the Activity in test [1], in test [2] and in test [4] were 37.8%, 104% and 130%, respectively. The results for the Ki in test [3] and in test [6] were 0.0134 µM and 1.92 µM, respectively. Moreover, the Selectivity ratio in test [7] is 143. It took 0.0248 µM to reach a half-maximal effect in test [5] (EC50). Moreover, in test [5], the Emax is 126%.

In the case of `CCCCCCn1cc(C(=O)Nc2cccc3ccccc23)c(=O)c2ccccc21`, the Activity in test [1] worked out at 53.3%; in test [2], 80%; in test [4] it was 124%. In test [3], this molecule returned a Ki of 0.844 µM.

In test [3], `CCCCCn1cc(C(=O)N[C@H](C)c2ccc3ccccc3c2)c(=O)c2ccccc21` returned a Ki of 0.584 µM. Besides, the Activity in test [4] amounted to 122%.

Take `CCCCCn1cc(C(=O)NC(C)c2ccc3ccccc3c2)c(=O)c2ccccc21` (racemic): the Activity in test [1] was under 10%; in test [2] it was 82.9%; in test [4], 122%. The molecule also had a Ki in test [3] of over 1 µM.

Regarding `CC12CC3CC(C)(C1)CC(NC(=O)c1cn(Cc4ccccc4)c4ccccc4c1=O)(C3)C2`, the figures for the Activity in test [1], in test [2] and in test [4] were 32.5%, 86.3% and 121%, respectively. Also, the Ki in test [3] was 0.664 µM.

Regarding `CCCCCn1cc(C(=O)NC23CC4CC(C)(CC(C)(C4)C2)C3)c(=O)c2ccccc21`, the figures for the Activity in test [1], in test [2] and in test [4] were 54.6%, 95.6% and 131%, respectively. This molecule also returned a Ki in test [3] of 0.0158 µM. In test [5], this molecule returned an EC50 of 0.0141 µM. For the same molecule, the Emax in test [5] was 124%.

`CCCCCn1cc(C(=O)N[C@@H](C)c2cccc3ccccc23)c(=O)c2ccccc21` had a Ki in test [3] of over 1 µM.

In test [4], `Cc1c(C(=O)c2cccc3ccccc23)c2cccc3c2n1[C@H](CN1CCOCC1)CO3` showed an Activity of 128%. The Emax in test [5] worked out at 126%.

`CCCCCn1cc(C(=O)Nc2cccc3ccccc23)c(=O)c2ccccc21`: the Activity is 65.9% in test [1], 90.6% in test [2] and 124% in test [4]. Besides, the inhibition constant Ki came out at 0.371 µM in test [3] and 4.08 µM in test [6]. Moreover, the Selectivity ratio in test [7] is 11.

With `CCCCCn1cc(C(=O)NC(C)c2ccccc2)c(=O)c2ccccc21` (racemic), the results for the Activity in test [1], in test [2] and in test [4] were 68.3%, 101% and 130%, respectively. This molecule also had a Ki in test [3] of 0.0708 µM.

In turn, `CCCCCCC(C)(C)c1ccc([C@@H]2C[C@H](O)CC[C@H]2CCCO)c(O)c1` showed an Activity in test [4] of 146%. Also, the Emax in test [5] was 146%.

In the case of `CCCCCCn1cc(C(=O)NCc2ccccc2)c(=O)c2ccccc21`, the values for the Activity in test [1] and in test [2] were 37.4% and 54.6%, respectively.

For the molecule `CCCCCn1cc(C(=O)N[C@@H](C)c2ccccc2)c(=O)c2ccccc21`, the Ki in test [3] turned out to be 0.784 µM.

Turning to `CCCCCn1cc(C(=O)O)c(=O)c2ccccc21`, the Activity in test [1] was under 20%; in test [2], under 15%.

`CCCCn1cc(C(=O)Nc2cccc3ccccc23)c(=O)c2ccccc21`: the Activity in test [1] is 45.3%; in test [2] it was 85.4%; in test [4] it was 132%. For the same molecule, in test [3], the affinity, expressed as Ki, was 0.455 µM.

On to `CCCCCn1cc(C(=O)NCc2ccc(OC)cc2)c(=O)c2ccccc21`, for which the Activity in test [1] is under 10%; in test [2], 51.7%.

Turning to `CCCCCn1cc(C(=O)NCCc2ccccc2)c(=O)c2ccccc21`, the Activity was found to be 64.8% in test [1], 98.2% in test [2] and 136% in test [4]. In test [3], this molecule gave a Ki of 0.201 µM.

In the case of `CCCCCn1cc(C(=O)NC(C)c2cccc3ccccc23)c(=O)c2ccccc21` (racemic), the results for the Activity in test [1], in test [2] and in test [4] were 35.5%, 98.9% and 117%, respectively. The molecule also showed a Ki in test [3] of 0.174 µM.

For the molecule `CCCCCn1cc(C(=O)Nc2ccc(Cl)c(Cl)c2)c(=O)c2ccccc21`, the Activity in test [1] is under 10%; in test [2], 68.1%; in test [4], 116%. Besides, the Ki in test [3] was over 1 µM.

In the case of `CCCCCn1cc(C(=O)N[C@@H](C)c2ccc3ccccc3c2)c(=O)c2ccccc21`, in test [3], the Ki was over 5 µM.

Take `CCCCCn1cc(C(=O)Nc2ccc(C#N)cc2)c(=O)c2ccccc21`: the Activity in test [1] was 49.6%; in test [2], 79.4%; in test [4] it was 133%. Also, the Ki in test [3] is 0.772 µM.

Regarding `CCCCCn1cc(C(=O)NCCc2ccc3c(c2)OCO3)c(=O)c2ccccc21`, the Activity in test [1] was determined as 43.6%; in test [2] it was 88.7%; in test [4], 136%. In test [3], this molecule gave a Ki of 0.426 µM.

`CCCCCn1cc(C(=O)Nc2ccc3ccccc3c2)c(=O)c2ccccc21`: the Activity in test [1] is under 10%; in test [2], 63.9%.

With `CCCCCn1cc(C(=O)Nc2ccc(OC)cc2)c(=O)c2ccccc21`, the Activity was under 20% in test [1] and 60.1% in test [2].

For the molecule `CCCCn1cc(C(=O)NCc2ccccc2)c(=O)c2ccccc21`, the figures for the Activity in test [1] and in test [2] were 33.6% and 44.9%, respectively.

As for `CCCCCn1cc(C(=O)Nc2ccc(-c3ccccc3)cc2)c(=O)c2ccccc21`, the Activity in test [1] and in test [2] was under 20% throughout.

The values above are taken from ChEMBL document CHEMBL1148594, “Novel 4-oxo-1,4-dihydroquinoline-3-carboxamide derivatives as new CB2 cannabinoid receptors agonists: synthesis, pharmacological properties and molecular modeling” (J Med Chem, 2006).
